# Compounds with a hit are over-represented: about 2.3% of the library has one in this group of screens.
# TRPC6 inhibitor – inhibitors of mouse TRPC6 channel | HEK293-TRPC6, membrane potential dye, ACh-evoked depolarization; active compounds read low | B-score at 10 µM | 310,000 tested, 1.1% active | AID 2553;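 active = B-score under library mean minus 3 SD, initial fluorescence not abnormally high, positive integrated signal ratio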;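 also: B-score derived from integrated fluorescence ratio over the kinetic read; more negative B-score means stronger inhibition of depolarization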
# Target sequence (Q61143 whole entry, looked up): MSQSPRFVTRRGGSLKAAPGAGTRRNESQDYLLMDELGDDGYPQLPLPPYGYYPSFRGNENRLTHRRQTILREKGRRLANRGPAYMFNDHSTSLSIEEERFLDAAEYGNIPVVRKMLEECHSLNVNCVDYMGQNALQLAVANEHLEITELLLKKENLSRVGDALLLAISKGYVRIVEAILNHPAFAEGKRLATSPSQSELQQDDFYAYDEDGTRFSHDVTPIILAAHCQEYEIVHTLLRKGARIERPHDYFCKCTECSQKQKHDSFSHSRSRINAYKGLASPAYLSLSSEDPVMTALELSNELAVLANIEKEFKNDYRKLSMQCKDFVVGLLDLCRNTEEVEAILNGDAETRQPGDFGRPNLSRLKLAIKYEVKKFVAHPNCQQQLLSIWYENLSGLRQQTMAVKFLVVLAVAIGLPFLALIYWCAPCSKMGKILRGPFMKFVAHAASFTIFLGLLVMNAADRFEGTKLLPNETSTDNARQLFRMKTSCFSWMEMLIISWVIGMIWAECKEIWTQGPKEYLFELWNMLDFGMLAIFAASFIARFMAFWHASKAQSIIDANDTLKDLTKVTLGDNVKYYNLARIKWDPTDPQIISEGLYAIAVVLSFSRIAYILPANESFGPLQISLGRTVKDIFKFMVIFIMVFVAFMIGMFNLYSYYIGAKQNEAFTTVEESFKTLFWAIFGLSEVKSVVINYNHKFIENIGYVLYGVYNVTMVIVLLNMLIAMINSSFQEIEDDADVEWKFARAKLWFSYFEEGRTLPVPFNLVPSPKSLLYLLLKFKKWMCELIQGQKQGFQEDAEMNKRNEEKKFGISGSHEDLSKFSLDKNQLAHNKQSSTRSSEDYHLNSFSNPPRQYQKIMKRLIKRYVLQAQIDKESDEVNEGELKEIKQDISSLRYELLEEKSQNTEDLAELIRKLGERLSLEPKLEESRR
# TRPC4 potent – allosteric potentiators of mouse TRPC4 channel | 310,000 tested, 0.42% active | AID 2227 | Q9QUQ5 | HEK293 TRPC4beta/mu-opioid, DAMGO EC20, Fluo-4 Ca2+ flux; active compounds read high | B-score at 10 µM;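 active = B-score of calcium response area above 5 SD of library B-scores, with initial fluorescence ratio within 5 SD of library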;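 also: B-score of integrated fluorescence ratio over time as area under calcium response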
# TRPC4 inh – TRPC4 (mouse) channel inhibition; Q9QUQ5; HEK293 TRPC4beta/mu-opioid, DAMGO-evoked Fluo4 calcium flux; active compounds read low; B-score at 10 µM; 300,000 tested, 0.39% active; AID 2247;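 active = B-score over 3 SD under the library average, no early fluorescence shift, positive overall ratio signal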
#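 Assay system: Stable TRPC4beta/mu-opioid receptor HEK293 cells | Reagent: DAMGO in two steps, submaximal then maximal | Compound dosing: Single concentration per test compound | Signal: Fluo4 Ca2+ flux fluorescence | Evaluation: Per-well B score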
# TRPC6 activator – mouse TRPC6 channel activation | Q61143 | HEK293-TRPC6 membrane potential dye fluorescence; active compounds read high | B-score at 10 µM | 310,000 tested, 0.13% active;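 active = B-score of the integrated fluorescence ratio above library mean plus 3 SD, and starting fluorescence ratio within library mean plus 5 SD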;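 also: higher score means more depolarization so channel activation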
# TRPC4 act – activators of mouse TRPC4 channel. Q9QUQ5. HEK293 TRPC4beta/mu-opioid, Fluo4 calcium fluorescence; active compounds read high. B-score at 10 µM. 310,000 tested, 0.49% active;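 active = B-score above 5 SD of library B-scores, and initial fluorescence ratio not above library mean plus 5 SD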;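 also: positive B-score marks a calcium rise read as TRPC4 activation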
#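 system = HEK293 cells stably co-expressing mouse TRPC4beta and mu-opioid receptor | schedule = Fluo4 dye loading 45 min at room temperature, 110 s recording | measure = B-scored integrated calcium fluorescence ratio | signal = Fluo4 calcium-sensitive dye fluorescence, kinetic, 1 Hz baseline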
# The depositor's hits bear a star; i = inactive.
SMILES,TRPC6 inhibitor,TRPC4 potent,TRPC4 inh,TRPC6 activator,TRPC4 act
O=C(Nc1ccccc1)C1=C[C@H](C2CCCCC2)C[C@H](OCc2ccc(CO)cc2)O1,i,19*,i,i,i
CCN(CC)CCCNC(=O)c1cc2c(-c3ccc(Cl)cc3)nn(C)c2s1,i,16*,i,i,72*
N#CC1=C(N)C2=CCCC[C@H]2[C@H](c2cccc(F)c2)C1(C#N)C#N,i,34*,i,i,i
CCN1CCN(CCc2nc3cc([N+](=O)[O-])ccc3n2C)CC1,i,i,i,i,i
Cc1ccc(NS(=O)(=O)c2cc([N+](=O)[O-])ccc2N/N=C/c2sc(N3CCOCC3)nc2-c2ccccc2)c(C)c1,i,i,i,i,i
C/C=C(\C)CN1CCC(n2nccc2NC(=O)c2ccc3c(c2)OCO3)CC1,i,i,i,i,i
CCCn1c(=N)c(C(=O)NCC2CCCO2)cc2c(=O)n3cccc(C)c3nc21 (centres undefined),i,i,i,i,i
CC(C)CCNC(=O)C1(c2cccs2)CCOCC1,i,i,i,i,i
COc1ccccc1C(=O)C1CCCN(C(=O)c2snnc2C)C1 (centres undefined),i,i,i,i,i
Cc1ccc(S(=O)(=O)Cc2cc(F)c([N+](=O)[O-])cc2[N+](=O)[O-])cc1,i,i,i,i,i
CCc1ccc(N(CC(=O)NC(C)C)C(=O)CCC(=O)Nc2nccs2)cc1,i,i,i,i,i
COc1cc(CN2CCCC(CO)(Cc3ccccc3C)C2)cc2c1OCO2 (centres undefined),i,i,-6*,i,i
COc1ccc(S(=O)(=O)Nc2ccccc2C(=O)NCc2ccco2)cc1,i,i,i,i,i
CCOC(=O)c1oc2ccccc2c1CN1CCCCC1,i,i,-6*,i,i
CN(C)C(CNC(=O)/C=C/c1cccc(Cl)c1)c1ccccc1 (centres undefined),i,i,i,i,199*
CCCC/C(C)=N/NC(=O)Nc1ccccc1,i,i,i,i,74*
CCNC(=O)/C(C#N)=C/c1c(N2CCN(c3ccc(OC)cc3)CC2)nc2c(C)cccn2c1=O,i,i,i,i,i
CCC(C)NC(=O)C1CC(=O)N(CCc2ccc(F)cc2)C1 (centres undefined),i,i,i,i,i
CCOC(=O)C1CCN(c2cc3c(cc2NC(=O)c2ccccc2Br)n(C)c(=O)n3C)CC1,i,i,i,i,i
O=C(c1ccccc1)N1CCN(Cc2cccc(Oc3ccccc3)c2)CC1,-11*,i,i,17*,i
O=C(Nc1ccccc1-c1ccccc1)c1cnccn1,i,13*,i,i,i
CCCNc1nc2ccccc2n2c(C)nnc12,i,i,-6*,i,i
O=C(CSc1nccc(-c2cccs2)n1)Nc1ccccc1,i,i,i,i,i
Cn1cc(CNCC2CCCO2)c(-c2ccc(Oc3ccccc3)cc2)n1 (centres undefined),i,i,-7*,i,i
CCOc1ccc(N2CC(NS(=O)(=O)c3cccs3)CC2=O)cc1 (centres undefined),i,i,i,i,i
SMILES,TRPC6 inhibitor,TRPC4 potent,TRPC4 inh,TRPC6 activator,TRPC4 act
NC1=NC(=Nc2ccc(Cl)cc2)c2ccccc21,i,i,i,i,i
Cc1ccnc(NC(=O)COC(=O)C23CC4CC(CC(C4)C2)C3)n1,i,35*,i,i,i
Cc1cc(N2CCCCC2)nc(N)n1,i,i,i,i,80*
CCc1ccc(S(=O)(=O)/N=C2\C=C(NS(=O)(=O)c3ccccc3)C(=O)c3ccccc32)cc1,i,i,i,i,i
COc1ccc(-c2cc(C(=O)O)c3c(C)nn(-c4ccccn4)c3n2)cc1,i,i,i,i,i
CCOc1ccc(NC(=O)C2CCCN2S(=O)(=O)c2ccc3c(c2)C(C)(C)C(=O)N3C)cc1 (centres undefined),i,i,i,i,i
Cc1cccc(OCC(=O)Nc2cc(S(=O)(=O)N3CCCCC3)ccc2N2CCN(C)CC2)c1,i,11*,i,i,i
COc1ccc(CCN=C(N)NS(=O)(=O)c2ccc(OC)cc2)cc1,i,i,i,i,i
COc1ccc(-c2nn(-c3ccccc3C)cc2CNCc2cccnc2)cc1F,i,i,i,i,178*
Cc1ccc(NCC(=O)Nc2cccc(S(=O)(=O)N(C)C)c2)c(Cl)c1,i,i,i,i,i
CC(C)CNC(=S)N1CCN(c2nc3ccccc3s2)CC1,i,i,i,i,i
COc1cccc(N2CCN(c3ccc(N4C(=O)CCC4=O)cc3[N+](=O)[O-])CC2)c1,i,i,i,i,i
CC1CCc2nc(NC(=O)CN3CCN(c4ccccc4)CC3)sc2C1 (centres undefined),i,i,i,i,i
S=c1[nH]nc(-c2ccncc2)n1/N=C/c1cn(-c2ccccc2)nc1-c1ccccc1,i,13*,i,i,i
CCOc1cccc(C(=O)Nc2cc(-c3nn4c(C)nnc4s3)ccc2C)c1,i,i,i,i,i
CN1CCN(NC(=O)c2ccc(Cl)c([N+](=O)[O-])c2)CC1,i,i,i,i,44*
O=C(Nc1ccccc1N1CCOCC1)c1ccc2c(c1)OCCO2,i,i,i,i,i
CC(C)Cn1c(-c2csc(C(C)C)c2)n[nH]c1=S,i,13*,i,i,i
Cc1cccc(NS(=O)(=O)c2ccc(C(=O)N3CCC3)cc2)c1C,i,i,i,i,i
CN(C)CCOc1cc(Cl)cc(Cl)c1,i,26*,i,i,i
Cc1ccccc1N1CC(O)(c2cccs2)[N+]2=C1CCCC2 (centres undefined),i,i,-9*,i,i
COc1ccccc1N1CCN(S(=O)(=O)CCNC(=O)C2CCCC2)CC1,i,i,i,i,i
O=c1c2ccccc2nc(SCc2ccccc2)n1CC1CCCO1 (centres undefined),i,i,-7*,i,i
C/C=C(\C)CN1CCC(n2nccc2NC(=O)CCc2ccccc2)CC1,i,i,-6*,i,46*
O=C(C1=C[C@H](c2ccc(C(F)(F)F)cc2)C[C@H](OCCCCO)O1)N1CCN(Cc2ccccc2)CC1,i,i,i,i,186*
